Source: ChEMBL document CHEMBL3044850, “Synthesis and biological activities of novel pyrazole oxime derivatives containing a 2-chloro-5-thiazolyl moiety” (2008)
In brackets after ≈: the same amount, converted by molar mass. Activity calls are given as the source filed them. The rule behind the calls is not given here.

Key:
Format in all cases: functional
Fusarium graminearum = assay: Fungicidal activity against Fusarium graminearum assessed as growth inhibition at 50 ug/ml at 23 degC after 3 days; conditions: for inhibition of growth at 50 µg/mL: 72 h, read-out: GI
Outline: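 Mycelial growth test in agar plates with 50 µg/mL final compound (from 500 µg/mL solution diluted into medium). A 4 mm plug from active mycelium fringe is placed centrally and incubated at 23 °C. Diameter is read after 3 days against a sterile water plus medium blank, in triplicate. Inhibition I = [(C − T)/C] × 100%.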

Mycosphaerella arachidis = assay: Fungicidal activity against Mycosphaerella arachidis assessed as growth inhibition at 50 ug/ml at 23 degC after 3 days; conditions: for inhibition of growth at 50 µg/mL: 72 h, read-out: GI
Outline: (§1)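 Test solutions were made at 500 µg/mL and mixed 1:9 with agar medium to give 50 µg/mL plates. A 4 mm plug from the edge of actively growing mycelium was placed at the plate centre and incubated at 23 °C. Colony diameter was measured after 3 days against a sterile water plus medium blank, in triplicate. Inhibition = [(C − T)/C] × 100%.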

Tetranychus cinnabarinus = assay: Insecticidal activity against Tetranychus cinnabarinus (carmine spider mite) in soybean tender shoots assessed as mortality at 0.2 mg/ml treated for 5 secs measured after 48 hr
Outline: (§2)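 Insects held at 26 °C, 60% relative humidity, 14 h photoperiod. Acetone stock at 0.5 mg/mL is diluted with water containing TW-20. Soybean tender shoots bearing 60 insects are dipped for 5 s, drained, then kept under the same conditions. Mortality is scored after 48 h relative to untreated controls, in triplicate.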

[1] = tested on: Botryosphaeria berengeriana; assay: Fungicidal activity against Botryosphaeria berengeriana assessed as growth inhibition at 50 ug/ml at 23 degC after 3 days; conditions: for inhibition of growth at 50 µg/mL: 72 h, read-out: GI; outline: as §1
Aphis medicaginis [2] = assay: Insecticidal activity against Aphis medicaginis in soybean tender shoots assessed as mortality at 0.2 mg/ml treated for 5 secs measured after 48 hr; outline: as §2
Alternaria solani = assay: Fungicidal activity against Alternaria solani assessed as growth inhibition at 50 ug/ml at 23 degC after 3 days; conditions: for inhibition of growth at 50 µg/mL: 72 h, read-out: GI; outline: as §1
Aphis medicaginis [3] = assay: Insecticidal activity against Aphis medicaginis in soybean tender shoots assessed as mortality at 0.5 mg/ml treated for 5 secs measured after 48 hr; outline: as §2
Cladosporium cucumerinum = assay: Fungicidal activity against Cladosporium cucumerinum assessed as growth inhibition at 50 ug/ml at 23 degC after 3 days; conditions: 72 h, read-out: GI; outline: as §1
Cucumis sativus = assay: Growth regulation of Cucumis sativus (cucumber) seeds assessed as rhizogenesis at 10 ug/ml at 24 degC after 3 days by cucumber cotyledon test
Outline: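 Cucumber seeds (JINKE No. 4) were germinated in the dark at 24 °C for 3 days, and cotyledons of uniform size were selected. Sample in DMF (10 µg/mL) was sprayed onto filter paper and dried, then the paper was wetted with distilled water. Ten cotyledons were incubated in the dark at 24 °C for 3 days. Rhizogenesis was counted per 10 hypocotyls, in triplicate, with a distilled-water control and Student's t test.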

Aphis medicaginis [4] = assay: Insecticidal activity against Aphis medicaginis in soybean tender shoots assessed as mortality treated for 5 secs measured after 48 hr

| Structure (SMILES) | inhibition of growth at 50 µg/mL (Fusarium graminearum) [%] | growth inhibition (GI) (Mycosphaerella arachidis) | mortality (Tetranychus cinnabarinus) | inhibition of growth at 50 µg/mL [1] [%] | mortality at 200 µg/mL (Aphis medicaginis [2]) [%] | inhibition of growth at 50 µg/mL (Alternaria solani) [%] | mortality at 500 µg/mL (Aphis medicaginis [3]) [%] | inhibition of growth at 50 µg/mL (Cladosporium cucumerinum) [%] | Activity (Cucumis sativus) [%] | inhibition of growth at 50 µg/mL (Mycosphaerella arachidis) [%] | mortality at 200 µg/mL (Tetranychus cinnabarinus) [%] | LC50 (Aphis medicaginis [4]) [µg/mL] | growth inhibition (GI) (Alternaria solani) | growth inhibition (GI) [1] | growth inhibition (GI) (Fusarium graminearum) |
| --- | --- | --- | --- | --- | --- | --- | --- | --- | --- | --- | --- | --- | --- | --- | --- |
| Cn1nc(C(F)(F)F)c(/C=N/OCc2cnc(Cl)s2)c1Oc1ccc(C(C)(C)C)cc1 | 12.5 | inactive | inactive | 22.1 | 73.3 | 24.8 | 89.4 | 18.1 | 72.7 | – | – | – | – | – | – |
| Cn1nc(C(F)(F)F)c(/C=N/OCc2cnc(Cl)s2)c1Oc1ccc(F)cc1 | 29 | – | – | 24.2 | 75.3 | 26.9 | 90.2 | 53.4 | 28.6 | 67.2 | 13.4 | – | – | – | – |
| O=[N+]([O-])/N=C1\NCCN1Cc1ccc(Cl)nc1 [IMIDACLOPRID] | – | – | – | – | 92.1 | – | 94.7 | – | – | – | – | 9.1 (≈ 35.6 µM) | – | – | – |
| Cn1nc(C(F)(F)F)c(/C=N/OCc2cnc(Cl)s2)c1Oc1ccccc1 | 22.4 | – | – | 30.3 | 20.2 | 65.6 | 41.4 | 21.6 | -12.5 | 8.7 | 11.2 | – | – | – | – |
| CC(C)(C)C(=O)C(Oc1ccc(Cl)cc1)n1cncn1 (centres undefined) [TRIADIMEFON] | 72.6 | – | – | 86.7 | – | 66.1 | – | 81.5 | 50.2 | 73.4 | – | – | – | – | – |
| Cc1ccc(Oc2c(/C=N/OCc3cnc(Cl)s3)c(C(F)(F)F)nn2C)cc1 | 23.8 | – | – | 21 | 85.4 | 34.6 | 95.3 | 15.7 | 43.6 | 5.9 | 3.4 | – | – | – | – |
| Cn1nc(C(F)(F)F)c(/C=N/OCc2cnc(Cl)s2)c1Oc1ccc(Cl)cc1 | 36.3 | – | inactive | 32.1 | 84.4 | – | 92.3 | 15.4 | -34.3 | 11.8 | – | – | inactive | – | – |
| Cc1ccc(Oc2c(/C=N/OCc3cnc(Cl)s3)c(C(F)(F)F)nn2C)cc1C | 31.3 | – | – | 26.2 | 61.4 | 53.2 | 71.2 | 8.9 | -23.8 | 32.9 | 6.4 | – | – | – | – |
| Cn1nc(C(F)(F)F)c(/C=N/OCc2cnc(Cl)s2)c1Sc1ccccc1 | 40.8 | – | – | 29.5 | 83.4 | 43.5 | 92.2 | 9.7 | 21.8 | 12.7 | 14.4 | – | – | – | – |
| Cc1ccccc1Oc1c(/C=N/OCc2cnc(Cl)s2)c(C(F)(F)F)nn1C | 21.2 | – | – | 35 | 81.3 | 42.6 | 90.4 | 32.6 | -26.8 | 10 | 9.3 | – | – | – | – |
| Cn1nc(C(F)(F)F)c(/C=N/OCc2cnc(Cl)s2)c1Oc1ccc(Br)cc1 | 41.6 | – | – | 32.9 | 77.4 | 12.4 | 90.4 | 17.5 | 48.5 | 9.2 | 4.3 | – | – | – | – |
| Cc1cccc(Oc2c(/C=N/OCc3cnc(Cl)s3)c(C(F)(F)F)nn2C)c1 | 33.6 | – | – | 45.3 | 82.4 | 28 | 93.1 | 31.3 | 22.7 | 11.8 | 2.3 | – | – | – | – |
| Cn1nc(C(F)(F)F)c(/C=N/OCc2cnc(Cl)s2)c1Sc1ccc(Cl)cc1 | 32.6 | – | – | 42.4 | 80.4 | 28.8 | 91.4 | 18.9 | 34.7 | 25.8 | 11.3 | 26.2 (≈ 56.1 µM) | – | – | – |
| Cn1nc(C(F)(F)F)c(/C=N/OCc2cnc(Cl)s2)c1Oc1ccc(Cl)cc1Cl | 24.3 | – | – | – | 86.3 | 29.2 | 97.4 | 32.3 | 72.3 | 42.5 | 7.2 | 22.9 (≈ 47.1 µM) | – | inactive | – |
| Cn1nc(C(F)(F)F)c(/C=N/OCc2cnc(Cl)s2)c1Oc1cccc(Cl)c1 | 26.7 | – | – | 21.7 | 61.2 | 22.9 | 70.4 | 43.1 | 14.2 | 55.3 | 7.4 | – | – | – | – |
| Cc1ccc(Cl)c(Oc2c(/C=N/OCc3cnc(Cl)s3)c(C(F)(F)F)nn2C)c1 | – | – | – | 29.8 | 69.2 | 32.3 | 83.4 | 48.5 | 37.9 | 10.1 | 17.4 | – | – | – | inactive |
| Cc1nn(C)c(Oc2ccccc2)c1/C=N/OCc1ccc(C(=O)OC(C)(C)C)cc1 [FENPYROXYMATE] | 5.2 | – | – | 6.7 | 12.4 | 8.3 | 18.4 | 14.5 | 10.6 | 12.5 | 99.7 | – | – | – | – |
| Cn1nc(C(F)(F)F)c(/C=N/OCc2cnc(Cl)s2)c1Oc1ccccc1Cl | 24.6 | – | – | 23.6 | 46.1 | – | 59.3 | 23.7 | 53.9 | 12.6 | 6.2 | – | inactive | – | – |
| COc1ccc(Oc2c(/C=N/OCc3cnc(Cl)s3)c(C(F)(F)F)nn2C)cc1 | – | – | – | 46.5 | 83.4 | 14.6 | 92.2 | 12.3 | 30.8 | 22.6 | 13.4 | – | – | – | inactive |
